The list is not random: actives were taken first. Their share in the collection is about 2.9%.
SIRT5 inh: SIRT5 desuccinylase inhibitors, primary screen, biochemical, fluorescence imaging, single point, set 5. NAD-dependent protein deacylase sirtuin-5, mitochondrial (Homo sapiens), Q9NXA8. Purified SirT5, succinyl-peptide AMC, trypsin-coupled fluorescence. inhibition, % at 15 µM. actives 1.1% (n = 330,000); in the data active = inhibition above about 15%; inconclusive = no clear call, values can overlap the other calls
Target sequence (Q9NXA8 whole entry, looked up): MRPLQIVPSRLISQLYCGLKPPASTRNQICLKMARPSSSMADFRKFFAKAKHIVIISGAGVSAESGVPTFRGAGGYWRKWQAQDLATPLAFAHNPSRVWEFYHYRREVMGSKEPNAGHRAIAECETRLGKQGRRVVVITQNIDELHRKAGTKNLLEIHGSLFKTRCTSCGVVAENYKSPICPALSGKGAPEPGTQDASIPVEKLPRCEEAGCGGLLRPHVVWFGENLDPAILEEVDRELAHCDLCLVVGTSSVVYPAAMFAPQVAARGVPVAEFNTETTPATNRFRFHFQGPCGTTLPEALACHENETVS
S100A4 inh HTS: inhibitors of S100A4-myosin IIA peptide binding, primary screen, biochemical, fluorescence polarization, TAMRA-MyoIIA peptide; inhibition, % at 10.7 µM; AID 652163, 2013; actives 0.14% (n = 360,000);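 active = mean inhibition of at least 70% across replicates, with every replicate also reaching that level; inconclusive = mean inhibition reaches 70% but some replicates fall short; inactive = mean inhibition below 70%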
Target sequence (P26447 whole entry, looked up): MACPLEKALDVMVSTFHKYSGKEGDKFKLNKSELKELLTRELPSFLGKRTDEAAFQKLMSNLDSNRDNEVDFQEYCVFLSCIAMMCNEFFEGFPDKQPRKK
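Material: S100A4 monomer (human). Medium: Calcium-containing HEPES buffer, pH 7.2. Probe or stimulus: labelled myosin peptide probe, 5 nM. Compound dosing: one concentration per compound. Timing: polarization read 5 min after assay mix addition, stable 5–60 min. Benchmarks: DMSO as neutral control, TFP as positive control.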
DENV2 CPE rescue: inhibitors of DENV2 cytopathic effect, primary screen, cell-based, plate reader, single concentration. DENV2-infected cells, cytopathic effect rescue. CPE inhibition, % at 9.99 µM. actives 1.7% (n = 350,000). AID 651640, 2012; in the data active = CPE inhibition above about 20%, passing the limit was not always enough; inconclusive = no clear call, values can overlap the other calls; tested in BHK-21 cells
PGC1a acetyl inh: inhibitors of PGC1a acetylation signal, primary screen, cell-based, U2OS, AlphaScreen, inhibitor mode. AlphaScreen anti-acetyl-lysine; with virally co-expressed GCN5 acetyltransferase. inhibition, % at 15.6 µM. actives 0.17% (n = 350,000);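 active = every replicate shows inhibition of at least 40%; inconclusive = mean inhibition at least 40% but some replicate below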
Statin myotox sup: suppressors of statin myotoxicity in C2C12 myotubes, primary screen, cell-based, single point, plate reader; C2C12 myotubes + simvastatin, ATP luminescence, 48 h; scaled: DMSO 0, geranylgeraniol control 100; rescue of ATP level, % at 7.49 µM; actives 0.78% (n = 330,000); AID 602340, 2012;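 active = mean ATP rescue above about 67%, or every replicate alone reaching that limit, limit read from the data, passing the limit was not always enough; inconclusive = no clear call, values can overlap the other calls; inactive = mean under the limit and some replicate under it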;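 note: myotubes were challenged with 10 µM simvastatin during compound exposure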
Each line names hits and unclear results; the compound was inactive in the other large screens.

O=C(CSCC(=O)N1CCOCC1)Nc1nc(-c2ccc3c(c2)OCO3)cs1	none
COc1cc(/C=N/Nc2nncn2N)ccc1OCc1c(C)no[n+]1[O-]	none
CCOc1nnc(C)c2c(C)n(-c3ccc(Cl)cc3)nc12	Statin myotox sup 119 (no result: SIRT5 inh, S100A4 inh HTS, DENV2 CPE rescue)
COc1cc(S(=O)(=O)N2CCOCC2)ccc1NC(=O)COC(=O)/C=C/c1cc(OC)c(OC)c(OC)c1	none (no result: SIRT5 inh, PGC1a acetyl inh, Statin myotox sup)
COc1cccc2c1C(=O)c1c(O)c3c(c(O)c1C2=O)CC(O)(C(C)=O)CC3OC1CC(O)C(O)C(C)O1 (stereo unspecified)	S100A4 inh HTS active (no result: SIRT5 inh, Statin myotox sup)
C[C@@H]1CCCCO[C@H](CN(C)Cc2ccc3c(c2)OCO3)[C@@H](C)CN([C@H](C)CO)C(=O)c2cc(NC(=O)NC3CCCCC3)ccc2O1	DENV2 CPE rescue inconclusive (no result: Statin myotox sup)
COc1ccc(/C=C/C(=O)OCC(=O)N2CC(=O)Nc3ccccc32)cc1	none (no result: SIRT5 inh, S100A4 inh HTS, DENV2 CPE rescue, Statin myotox sup)
CO[C@@H]1CN(C)C(=O)c2cc(NC(=O)C3CC3)ccc2OC[C@H](C)N(C(=O)NC(C)C)C[C@@H]1C	none
COc1ccccc1C#Cc1ccc([C@@H]2[C@H]3CN(CCC(F)(F)F)CCCCN3[C@H]2CO)cc1	none
O=C(c1ccc([N+](=O)[O-])o1)N1CCN(c2nc3ccc(F)cc3s2)CC1	Statin myotox sup 68.0
Cn1cc([N+](=O)[O-])c(C(=O)Nc2ccn(Cc3c(F)c(F)cc(F)c3F)n2)n1	Statin myotox sup 144 (no result: SIRT5 inh, S100A4 inh HTS, DENV2 CPE rescue)
O=C(Cc1ccc2c(c1)OCO2)NN=Cc1ccc([N+](=O)[O-])o1	DENV2 CPE rescue 60.7
CCn1c(SCC(=O)c2ccc(OC)cc2)nnc1C(C)NC(=O)c1ccc(OC)cc1 (stereo unspecified)	Statin myotox sup 76 (no result: SIRT5 inh, S100A4 inh HTS, DENV2 CPE rescue)
Oc1ccc(-c2nccc(-c3ccc(Cl)cc3Cl)n2)cc1	SIRT5 inh 18 (no result: Statin myotox sup)
CCOC(=O)N1CCC(NC(=O)CCC(=O)N2CCOc3ccccc32)CC1	Statin myotox sup 123.2 (no result: SIRT5 inh, S100A4 inh HTS, DENV2 CPE rescue)
C[C@@H]1CN([C@@H](C)CO)C(=O)Cc2cc(NC(=O)C3CCCCC3)ccc2O[C@H]1CN(C)Cc1ccc(Oc2ccccc2)cc1	Statin myotox sup 88.3
C=CCNC(=O)C(C#N)c1nc2ccccc2nc1N1CCCCCC1 (stereo unspecified)	Statin myotox sup 85.7 (no result: SIRT5 inh, S100A4 inh HTS, DENV2 CPE rescue)
C[C@H](NC(=O)OCc1ccccc1)C(=O)NNC(=O)[C@H](C)NC(=O)OCc1ccccc1	SIRT5 inh 21
COc1ccccc1-c1ccc([C@H]2[C@H](C#N)N(C(=O)CN(C)C)[C@H]2CO)cc1	none
CCNC(=O)C[C@H]1CC[C@@H]2[C@H](COc3ccc(NC(C)=O)cc3C(=O)N2C)O1	none
CCCC(=O)Nc1ccc2c(c1)OC[C@@H](C)N(C(=O)c1cnccn1)C[C@@H](C)[C@H](OC)CN(C)C2=O	S100A4 inh HTS 141.5
Cc1ccccc1S(=O)(=O)N1CC[C@@H]2[C@@H](CO)Nc3ccc(C#Cc4ccccc4)cc3[C@@H]21	none
C[C@H](CO)N1C[C@H](C)[C@H](CN(C)CC2CCCCC2)Oc2ccc(NC(=O)NC3CCCCC3)cc2C1=O	DENV2 CPE rescue 29.1
C[C@@H]1CN([C@@H](C)CO)C(=O)c2cc(NS(=O)(=O)c3cccs3)ccc2O[C@@H](C)CCCCO[C@H]1CN(C)Cc1ccccc1	DENV2 CPE rescue 42 (no result: SIRT5 inh, Statin myotox sup)
Cc1ccc(C(=O)NC2CCCc3c2cnn3-c2ccc(F)cc2F)cn1 (stereo unspecified)	SIRT5 inh 20.3 (no result: PGC1a acetyl inh)
C[C@H]1CN([C@@H](C)CO)C(=O)c2cc(NC(=O)CCCN(C)C)ccc2O[C@@H]1CN(C)S(=O)(=O)c1ccc(Cl)cc1	DENV2 CPE rescue active
C[C@@H]1CN([C@H](C)CO)C(=O)c2cccc(N(C)C)c2O[C@H]1CN(C)C(=O)NC1CCCCC1	none
C[C@@H]1CN([C@@H](C)CO)C(=O)c2cc(NC(=O)Cn3cnnn3)ccc2O[C@@H]1CN(C)CC1CCCCC1	none (no result: DENV2 CPE rescue)
Cc1ccc(N/C=C(\[N+](=O)[O-])S(=O)(=O)c2ccccc2)cc1	none (no result: Statin myotox sup)
Cc1cc(=O)oc2cc(OCC(=O)NCCCN3CCCC3=O)c(Cl)cc12	none
O=C(CSc1ncccn1)N/N=C/c1cccc([N+](=O)[O-])c1	none (no result: SIRT5 inh, S100A4 inh HTS, DENV2 CPE rescue, Statin myotox sup)
Cc1c(Cl)cccc1NC(=O)C1CC(=O)N(C2CCCC2)C1 (stereo unspecified)	none
O=C(CCN1C(=O)S/C(=C/c2ccccc2)C1=O)Nc1ccc(C(=O)O)c(O)c1	none
C[C@H](CO)N1C[C@H](C)[C@H](CN(C)C(=O)Nc2ccc3c(c2)OCO3)Oc2c(NS(=O)(=O)c3ccccc3)cccc2C1=O	none
O=C1/C(=C/c2ccncc2)CCC/C1=C\c1ccncc1	PGC1a acetyl inh 77.8, Statin myotox sup 249.5 (no result: DENV2 CPE rescue)
O=C(c1sc2cc([N+](=O)[O-])ccc2c1Cl)N1CCCCC1	none (no result: SIRT5 inh, S100A4 inh HTS, DENV2 CPE rescue)
C[C@H](CO)N1C[C@H](C)[C@H](CN(C)Cc2ccc3c(c2)OCO3)Oc2c(NC(=O)C3CC3)cccc2C1=O	none
CO[C@@H]1CN(C)C(=O)c2cc(NS(=O)(=O)c3ccc(Oc4ccccc4)cc3)ccc2OC[C@H](C)NC[C@H]1C	none
C[C@@H]1CCCCO[C@@H](CN(C)Cc2ccc3c(c2)OCO3)[C@H](C)CN([C@@H](C)CO)C(=O)c2cc(NC(=O)NC3CCCCC3)ccc2O1	DENV2 CPE rescue 44 (no result: Statin myotox sup)
CC(=O)N(C)C[C@@H]1Oc2ncc(-c3ccccc3C)cc2C(=O)N([C@H](C)CO)C[C@H]1C	SIRT5 inh 32, DENV2 CPE rescue inconclusive
CSCC(=O)N1CCCC(CO)(Cc2ccccc2C)C1 (stereo unspecified)	PGC1a acetyl inh 109.0
C[C@@H]1CN([C@@H](C)CO)S(=O)(=O)c2ccc(C#Cc3ccncc3)cc2O[C@@H]1CN(C)C(=O)C1CCOCC1	DENV2 CPE rescue inconclusive
N#CCC1(O)C(=O)N(Cc2ccccc2)c2ccccc21 (stereo unspecified)	SIRT5 inh 22 (no result: PGC1a acetyl inh, Statin myotox sup)
CCCNC(=O)N1[C@@H]2CN(C(=O)c3ccncc3)c3ccccc3[C@@H]2[C@@H]1CO	none
C[C@@H]1CN([C@H](C)CO)C(=O)c2cccc(NC(=O)C3CC3)c2O[C@H]1CN(C)CC1CCCCC1	DENV2 CPE rescue 75
CCCCC1OC2(C)OC(=N)C1(C#N)C(C#N)(C#N)C2c1ccccc1 (stereo unspecified)	DENV2 CPE rescue 72.7 (no result: SIRT5 inh, PGC1a acetyl inh, Statin myotox sup)
CC1CCCCC1NC(=O)CCNC(=O)N1CC(=O)Nc2ccccc21 (stereo unspecified)	Statin myotox sup 119.1
O=C(Nc1ccc(CSc2ccccc2)cc1)c1ccccc1	SIRT5 inh 15.3 (no result: PGC1a acetyl inh, Statin myotox sup)
